Source: PubChem BioAssay
S100A4 MyoIIA = blocks human S100A4 binding to myosin IIA peptide. P26447. S100A4/TAMRA-MyoIIA peptide fluorescence polarization. inhibition, % at 10.7 µM. 360,000 tested, 0.14% active;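 active = mean inhibition of at least 70% across replicates, with every replicate also reaching that level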
Target sequence (P26447 whole entry, looked up): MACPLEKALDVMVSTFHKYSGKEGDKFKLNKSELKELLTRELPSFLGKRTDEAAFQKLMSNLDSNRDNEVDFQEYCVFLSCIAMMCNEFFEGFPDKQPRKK
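Assay system: human S100A4 monomer with TAMRA-labelled myosin IIA peptide / Buffer or medium: Calcium-containing HEPES buffer, pH 7.2 / Reagent: TAMRA-labelled myosin IIA heavy-chain peptide probe, 5 nM / Compound: one dose per compound / Timing: polarization read 5 min after assay mix addition, stable 5–60 min / Benchmarks: neutral control DMSO, positive control TFP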
rRNA inh HTS = inhibits bacterial ribosomal RNA function over humanized ribosomes; AID 720706; GFP signal change (wild-type ribosome), % (no concentration beside the values); 350,000 tested, 1.6% active; E. coli WT GFP vs humanized-ribosome RFP mutants, fluorescence, 24 h; stronger effect = lower value; DMSO median 0, no signal -100;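 active = significant combined selectivity score with lowered wild-type GFP, culture density cut under 30%, mutant RFP and density less affected; inactive = any of these conditions unmet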
PGC1a acetyl inh = lowers PGC1a acetylation signal in U2OS cells. AlphaScreen anti-acetyl-lysine; with virally co-expressed GCN5 acetyltransferase. inhibition, % at 15.6 µM. 350,000 tested, 0.17% active. AID 651687;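 active = every replicate shows inhibition of at least 40%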;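 note: 0% = neutral control wells and 100% = positive control wells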
ERAP1 inh = blocks human ERAP1 aminopeptidase activity. Q9NZ08. inhibition, % at 10.7 µM. 340,000 tested, 0.15% active. recombinant ERAP1, Leu-AMC fluorescence, 60 min. AID 652197;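 active = mean replicate inhibition of at least 30%, or all replicates individually reaching that 30% level; inactive = mean below 30% and not every replicate reaching it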;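 note: 0% = neutral control wells and 100% = L-leucinethiol positive control wells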
ARNT-TACC3 inh = disrupts binding between human ARNT and TACC3. 390,000 tested, 0.66% active. AlphaScreen His-ARNT PAS-B/GST-TACC3 binding, luminescence; TACC3 fragment carries E629A point mutation. inhibition, % at 9.99 µM. Q9Y6A5;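 active = mean inhibition of replicates at least 50% and at least half of replicates each reaching 50%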;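 note: 0% = complete ARNT plus TACC3 wells and 100% = ARNT alone without TACC3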
Casp6 inh = inhibitors of human caspase-6; P55212; 350,000 tested, 0.53% active; inhibition, % at 12.5 µM; purified caspase-6, Z-VEID-R110 cleavage fluorescence;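 active = mean inhibition across replicates at least about 35%, with every replicate also reaching that limit, limit read from the data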;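 note: 0% = median of neutral control wells and 100% = no fluorescence left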
Target sequence (P55212 24-179 limits assumed): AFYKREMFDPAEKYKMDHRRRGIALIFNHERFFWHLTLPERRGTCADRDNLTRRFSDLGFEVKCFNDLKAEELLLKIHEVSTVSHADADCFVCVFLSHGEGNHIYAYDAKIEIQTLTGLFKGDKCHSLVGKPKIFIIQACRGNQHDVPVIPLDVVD
Target sequence (P55212 194-293 limits assumed): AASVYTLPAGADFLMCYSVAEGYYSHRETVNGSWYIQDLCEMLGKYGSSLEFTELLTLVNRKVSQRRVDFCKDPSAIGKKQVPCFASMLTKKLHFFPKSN
* = called active by the depositor; . = no result given; ! = not confirmed by another sample. Hits are enriched below; roughly 2.4% of the tested compounds scored in any of these assays.

SMILES | S100A4 MyoIIA | rRNA inh HTS | PGC1a acetyl inh | ERAP1 inh | ARNT-TACC3 inh | Casp6 inh
Cc1ccc(NC(=O)c2sc(C)nc2C)c(C)c1 | 15 | 4 | . | -2 | -9 | 51*
COc1ccc2nc(/N=C\N(C)C)sc2c1 | . | . | -1 | . | -6 | .
O=C(Nc1cccc(Cl)c1)OC1CCCCc2cccnc21 (stereo unspecified) | 17 | -24* | . | 0 | -2 | 2
CO[C@@H]1CN(C)C(=O)c2ccc(NC(C)=O)cc2OC[C@H](C)N(Cc2nccs2)C[C@@H]1C | 13 | -2 | -1 | 0 | -3 | 0
O=C(c1ccncc1)N1C[C@@H]2[C@H](c3ccccc31)[C@@H](CO)N2C(=O)CN1CCOCC1 | 97* | 5 | -1 | 5 | 5 | -1
COc1ccc(NC(=O)Nc2ccc3c(c2)C(=O)N([C@@H](C)CO)C[C@@H](C)[C@H](CN(C)C)O3)cc1 | -2 | 4 | 3 | 1 | -9 | 2
C[C@H]1CN([C@@H](C)CO)C(=O)Cc2cc(NC(=O)C3CC3)ccc2O[C@H]1CN(C)Cc1ccc(Cl)c(Cl)c1 | 4 | -2 | 5 | -4 | 46* | -2
CC(C)NC(=O)N(C)C[C@@H]1Oc2c(NS(=O)(=O)c3cn(C)cn3)cccc2C(=O)N([C@@H](C)CO)C[C@H]1C | -6 | 2 | -4 | 0 | -3 | 0
O=C(N/N=C/c1ccccn1)c1cc(-c2ccncc2)nc2ccccc12 | . | . | . | . | 68* | .
O=C(Cc1cccnc1)N1CC(=O)N2[C@H](C1)[C@H](c1ccc(C3=CCCCC3)cc1)[C@@H]2CO | -1 | 1 | 3 | 1 | . | -4
C/C(=N\NC(=O)c1ccncc1)c1cc2ccccc2o1 | 1 | . | . | 2 | -3 | -6
Fc1ccc(NC(=S)Nc2ccccc2N2CCOCC2)cc1Cl | 3 | -27* | -4 | 2 | -1 | -7
COc1ccccc1S(=O)(=O)N[C@@H]1C=C[C@@H](CC(=O)N2CCOCC2)O[C@H]1CO | 3 | -1 | -2 | 6 | -7 | 53*
C[C@@H]1CN([C@H](C)CO)C(=O)c2cc(C3=CCCCC3)cnc2O[C@H]1CN(C)Cc1ccccc1 | 5 | 4 | -24 | 3 | -1 | 4
Cc1ccc(NC(=O)C2CCCN2C(=O)c2cccs2)c(C)c1 (stereo unspecified) | -3 | 4 | . | 56* | 3 | -4
C[C@@H]1CN([C@@H](C)CO)C(=O)c2cc(NC(=O)Nc3ccc(C(F)(F)F)cc3)ccc2O[C@@H]1CN(C)C(=O)Nc1ccc(C(F)(F)F)cc1 | 8 | -7 | 7 | 2 | -6 | -4
COC(=O)CCCC1=CC2=CC(=O)C(C)(OC(=O)c3cccs3)C(=O)C2=CN1Cc1ccco1 (stereo unspecified) | -1 | 9 | 18 | . | 10 | 47*
CCCNC(=O)[C@H]1[C@H](CO)[C@H]2Cn3c(cccc3=O)[C@H]2N1C(=O)CC1CC1 | 20 | 3 | -6 | -2 | -1 | 0
Cc1ccc(-c2ccc3c(c2)O[C@H](CN(C)C(=O)C2CCCCC2)[C@@H](C)CN([C@@H](C)CO)S3(=O)=O)cc1 | . | -2 | 4 | . | . | .
Cc1noc(C)c1NC(=O)Nc1ccc2c(c1)CC(=O)N([C@H](C)CO)C[C@H](C)[C@H](CN(C)C(=O)Nc1ccccc1)O2 | 2 | 4 | 4 | 3 | -5 | -3
Clc1ccc(-n2cc(-c3ccc(Br)cc3)[n+]3c2CCCCC3)cc1 | -3 | -46* | . | 0 | -10 | -1
CC(=O)N(C)C[C@@H]1Oc2ncc(C#CC3(O)CCCC3)cc2C(=O)N([C@H](C)CO)C[C@@H]1C | 23 | 4 | -1 | 3 | -8 | -2
Cc1cc2c(N=O)c(NO)ccc2[nH]1 | . | . | -74 | . | 80* | .
O=C(/C=C/c1ccco1)c1ccccc1O | -5 | 10 | -13 | -6 | -7 | 13
COCOc1cc(O)c2c(=O)c(OCOC)c(-c3ccc(OCOC)c(OCOC)c3)oc2c1 | 5 | . | 3 | -1 | 7 | 51*
COc1ccc(NC(=S)NNC(=O)c2nnn(-c3ccccc3)c2C)cc1 | -4 | -16 | . | -2 | 62* | 12
OC(COC(c1ccc(F)cc1)c1ccc(F)cc1)CN1CCCC(C(F)(F)F)C1 (stereo unspecified) | -2 | -23* | -5 | -4 | -2 | -2
CCN1C(=O)[C@H]2[C@@H](c3ccc(C)cc3)N3C(=O)N(c4ccccc4)C(=O)[C@@]3(Cc3ccc(Cl)cc3)[C@H]2C1=O | . | . | 11 | . | 0 | .
C[C@H](NC(=O)OC(C)(C)C)C(=O)N/N=C/c1cccc2nccnc12 | -1 | 7 | 4 | 0 | 27* | -1
CN(C)CC(=O)N1CCCCN2[C@H](C1)[C@H](c1ccc(-c3cccnc3)cc1)[C@@H]2CO | 0 | 5 | 2 | -1 | 1 | 1
